Active and inactive are the calls of the source. The rule behind the calls is not given here.
Columns and labels:
[1] = system: Mus musculus; assay: Toxicity in BALB/c nude mouse xenografted with human MDA-MB-231 cells assessed as spleen damage at 2.5 to 10 mg/kg, po qd administered for 32 days by H&E staining based light microscopy; format: organism-based; conditions: in vivo, 768 h
How it was run: (§1)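 6-week-old female athymic SPF BALB/c nude mice received 5 x 10^6 MDA-MB-231 cells s.c. in the flank. Oral treatment began once tumors reached about 100 mm3, with 8 mice per group and a saline vehicle control. […] Treatment lasted 32 days. Heart, liver, spleen, lung and kidney were fixed 48 h in 10% neutral-buffered formaldehyde, paraffin-embedded, cut at 5 µm, H&E-stained and examined by light microscopy.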

[2] = system: Mus musculus; assay: Toxicity in BALB/c nude mouse xenografted with human MDA-MB-231 cells assessed as heart damage at 2.5 to 10 mg/kg, po qd administered for 32 days by H&E staining based light microscopy; format: organism-based; conditions: in vivo, 768 h; how it was run: as §1
[3] = target: T1, Signal transducer and activator of transcription 1-alpha/beta (Homo sapiens) (UniProt P42224); assay: Inhibition of STAT1 in human MDA-MB-231 cells assessed as reduction in CDK2 mRNA level at 5 to 10 uM by RT-PCR analysis; format: cell-based
T1 sequence (whole entry): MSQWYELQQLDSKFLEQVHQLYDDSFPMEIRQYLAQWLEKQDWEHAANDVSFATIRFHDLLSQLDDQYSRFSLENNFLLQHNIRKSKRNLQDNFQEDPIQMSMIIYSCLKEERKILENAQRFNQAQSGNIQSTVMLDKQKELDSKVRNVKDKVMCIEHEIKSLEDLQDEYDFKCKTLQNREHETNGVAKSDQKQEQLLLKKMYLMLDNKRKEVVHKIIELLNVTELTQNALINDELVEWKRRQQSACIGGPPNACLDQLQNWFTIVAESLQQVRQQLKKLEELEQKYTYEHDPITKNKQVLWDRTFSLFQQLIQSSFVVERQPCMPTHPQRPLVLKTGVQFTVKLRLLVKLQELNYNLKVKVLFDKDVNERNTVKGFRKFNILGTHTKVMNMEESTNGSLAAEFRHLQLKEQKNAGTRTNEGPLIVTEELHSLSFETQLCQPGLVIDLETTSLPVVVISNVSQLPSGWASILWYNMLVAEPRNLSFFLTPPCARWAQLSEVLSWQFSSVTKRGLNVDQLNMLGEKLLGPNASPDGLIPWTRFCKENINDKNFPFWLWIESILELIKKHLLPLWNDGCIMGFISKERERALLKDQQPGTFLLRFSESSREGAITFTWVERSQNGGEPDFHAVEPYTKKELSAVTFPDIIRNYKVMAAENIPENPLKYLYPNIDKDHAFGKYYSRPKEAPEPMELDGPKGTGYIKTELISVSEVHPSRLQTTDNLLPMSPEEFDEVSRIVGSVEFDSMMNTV
How it was run: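 Total RNA was extracted from treated MDA-MB-231 cells and 1 µg reverse-transcribed. qPCR ran 95 °C 5 min, then 40 cycles of 95 °C 10 s, 60 °C 15 s and 72 °C 15 s, followed by a melt curve from 60 to 95 °C.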

[4] = system: Mus musculus; assay: Effect on total STAT3 level in BALB/c nude mouse xenografted with human MDA-MB-231 at 2.5 to 10 mg/kg, po qd administered for 32 days by Western blot analysis; format: ADME, organism-based; conditions: in vivo, 768 h
How it was run: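 Whole-cell lysates from MDA-MB-231 xenograft tumors of mice dosed orally at 2.5, 5 or 10 mg/kg were immunoblotted for P-STAT3(Y705), T-STAT3 and GAPDH.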

[5] = system: Mus musculus; assay: In vivo inhibition of STAT3 in po dosed BALB/c nude mouse xenografted with human MDA-MB-231 assessed as reduction in p-STAT3 level administered as qd for 32 days by DAB-staining based IHC analysis; format: functional, organism-based
How it was run: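 Fixed sections of MDA-MB-231 xenograft tumors from orally dosed nude mice were immunostained for p-STAT3, with positive cells visualized by DAB.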

[6] = Terminal half life in Sprague-Dawley rat plasma at 10 mg/kg, po measured after 24 hrs by UPLC analysis; format: ADME, organism-based; conditions: read-out: beta t1/2 (converted)
How it was run: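 Rats dosed i.v. or p.o. Plasma concentrations followed from 2 min to 24 h after dosing. The bioanalytical method was validated to FDA guidelines for selectivity, linearity, LLOQ, accuracy, precision, recovery, matrix effect and stability.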

[7] = AUC (0 to t) in Sprague-Dawley rat plasma at 10 mg/kg, po measured after 24 hrs by UPLC analysis; format: ADME, organism-based; design: time < 24 hr, dose 10 mg/kg, route oral
How it was run: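 Rat plasma sampled from 2 min to 24 h after a single i.v. (1 mg/kg) or p.o. (10 mg/kg) dose. Parameters were derived from the concentration-time profiles. The bioanalytical method was validated to FDA guidelines for selectivity, linearity, LLOQ, accuracy, precision, recovery, matrix effect and stability.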

[8] = target: T1, Signal transducer and activator of transcription 1-alpha/beta (Homo sapiens); assay: Inhibition of STAT1 in human MDA-MB-231 cells assessed as reduction in IFN-gamma-induced STAT1-STAT1 DNA binding activity at 2.5 to 10 uM preincubated for 2 hrs followed by IFN-gamma stimulation measured after 30 mins by EMSA; format: cell-based
How it was run: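 Serum-starved MDA-MB-231 cells were preincubated with compound, stimulated with IFN-γ 50 ng/mL, and then nuclear extracts were taken for EMSA with biotin-labeled probe.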

[9] = Clearance in Sprague-Dawley rat plasma at 1 mg/kg, iv measured after 24 hrs by UPLC analysis; format: ADME, organism-based
How it was run: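 Parameters were derived from the concentration-time profiles. The bioanalytical method was validated to FDA guidelines for selectivity, linearity, LLOQ, accuracy, precision, recovery, matrix effect and stability.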

In the case of `NS(=O)(=O)c1cccc2c1C(=O)C=C(Nc1ccccc1N1CCNCC1)C2=O`, the Activity [1] is reported as “Non-Toxic”, the Activity [2] is reported as “Non-Toxic” and the inhibition [3] is reported as “inactive”. For the same compound, the Activity [4] was “Non-Toxic”, the inhibition [5] was “Dose-dependent effect” and the half-life [6] was 1.98 h. The AUC(0-t) at 24 h [7] was 850 ng·h/mL, the inhibition [8] was “inactive” and the clearance [9] was 87.7 mL/min/kg.

From ChEMBL document CHEMBL4007452, “Discovery of an Orally Selective Inhibitor of Signal Transducer and Activator of Transcription 3 Using Advanced Multiple Ligand Simultaneous Docking” (J Med Chem, 2017)
